Assay results as given in PMC6465157 (Chemical research in toxicology, 2019).
Read-outs that look alike come from different tables or passages of the source.

What was measured:
[1] = format: in vivo, mice
How it was run: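 Blood extracts were dried under nitrogen. Headspace was sampled by SPME with a 100 µm PDMS fiber for 60 min at 60 °C, then desorbed in the injector for 5 min. Atropisomers were separated by GC-µECD with injector and detector at 250 °C and helium at 3.0 mL/min. The parent was measured on Chirasil-Dex at all time points from 1 to 48 h. Hydroxylated metabolites were measured at 5 h only, on Chirasil-Dex or CycloSil-B columns. Enantiomeric fractions were reported, n = 3–6.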

[2] = format: in vivo, mice; remark: listed apart in the source
How it was run: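 Whole blood was taken 1 to 48 h after a single oral gavage (6.63 mg/kg in corn oil). Hydroxylated metabolites were methylated, and all analytes were run by GC with 63Ni-µECD on an SPB-1 column (60 m × 250 µm × 0.25 µm). The oven ran from 100 °C to 280 °C; injector was 280 °C, detector 300 °C, helium 1.0 mL/min. A PCB congener internal standard served as volume corrector.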

[3] = test system: mice; assay: Daily animal welfare-assessments of exposed mice; format: in vivo; conditions: 6.63 mg/kg body weight in corn oil by oral gavage, up to 48 h
How it was run: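 Male and female mice (8 weeks ± 2 days) with liver-specific cpr deletion and congenic wild-type mice were housed at 22 ± 2 °C on a 12 h light-dark cycle with diet and water ad libitum. They were randomised to a single gavage of test compound (6.63 mg/kg; 18.4 µmol/kg) in corn oil (10 mL/kg) or to corn oil alone. Lab personnel assessed welfare daily.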

[4] = prior study, 30 mg/kg body weight, cited from earlier work
[5] = 5 h time point, all four exposure groups (M-KO, M-WT, F-KO, F-WT)
[6] = 5 h time point, all exposure groups

Clc1ccc(Cl)c(-c2c(Cl)ccc(Cl)c2Cl)c1Cl [E2-(+)-PCB 136]
Atropisomeric enrichment in whole blood ([1]; all samples, 1 to 48 h, male and female KO and WT mice): enriched

Oc1c(O)c(Cl)c(-c2c(Cl)ccc(Cl)c2Cl)c(Cl)c1Cl [4,5–136, 4,5-dihydroxy-2,2′,3,3′,6,6′-hexachlorobiphenyl]
Detection in whole blood [2, 5]: detected

Oc1cc(Cl)c(Cl)c(-c2c(Cl)ccc(Cl)c2Cl)c1Cl [5–136, 2,2′,3,3′,6,6′-hexachlorobiphenyl-5-ol]
Detection in whole blood [2, 5]: detected

Clc1ccc(Cl)c(-c2c(Cl)ccc(Cl)c2Cl)c1Cl [PCB 136, 2,2’,3,3’,6,6’-hexachlorobiphenyl]
Detection in whole blood ([2]; all time points investigated (1 to 48 h), oral racemic PCB 136 6.63 mg/kg): detected | Adverse outcomes in daily animal welfare-assessments [3]: no adverse outcomes were observed | Enantiomeric fraction (EF) of PCB 136 ([4]; F-WT mice): 0.63 ± 0.06 | Enantiomeric fraction (EF) of PCB 136 ([4]; M-WT mice (so in the source)): 0.66 ± 0.03

Oc1cc(Cl)c(-c2c(Cl)ccc(Cl)c2Cl)c(Cl)c1Cl [4–136, 2,2′,3,3′,6,6′-hexachlorobiphenyl-4-ol]
Detection in whole blood [2, 5]: detected

Oc1c(Cl)cc(Cl)c(-c2c(Cl)ccc(Cl)c2Cl)c1Cl [3–150, 2,2′,3′,4,6,6′-Hexachlorobiphenyl-3-ol]
Detection in whole blood [2, 5]: detected

Oc1cc(Cl)c(-c2c(Cl)ccc(Cl)c2Cl)c(Cl)c1Cl [E2-4–136]
Atropisomeric enrichment in whole blood [1, 6]: enriched

Oc1cc(Cl)c(Cl)c(-c2c(Cl)ccc(Cl)c2Cl)c1Cl [E1-5–136]
Atropisomeric enrichment in whole blood [1, 6]: enriched
